The values below come from ChEMBL document CHEMBL1126099, “Synthesis and biological characterization of alpha-(4-fluorophenyl)-4-(5-fluoro-2-pyrimidinyl)-1-piperazinebutanol and analogues as potential atypical antipsychotic agents” (J Med Chem, 1992).

Assay [1] has as its target T1, Adrenergic receptor alpha-1 (Rattus norvegicus, UniProt P15823+P23944+P43140).
T1 sequence (P15823 whole entry): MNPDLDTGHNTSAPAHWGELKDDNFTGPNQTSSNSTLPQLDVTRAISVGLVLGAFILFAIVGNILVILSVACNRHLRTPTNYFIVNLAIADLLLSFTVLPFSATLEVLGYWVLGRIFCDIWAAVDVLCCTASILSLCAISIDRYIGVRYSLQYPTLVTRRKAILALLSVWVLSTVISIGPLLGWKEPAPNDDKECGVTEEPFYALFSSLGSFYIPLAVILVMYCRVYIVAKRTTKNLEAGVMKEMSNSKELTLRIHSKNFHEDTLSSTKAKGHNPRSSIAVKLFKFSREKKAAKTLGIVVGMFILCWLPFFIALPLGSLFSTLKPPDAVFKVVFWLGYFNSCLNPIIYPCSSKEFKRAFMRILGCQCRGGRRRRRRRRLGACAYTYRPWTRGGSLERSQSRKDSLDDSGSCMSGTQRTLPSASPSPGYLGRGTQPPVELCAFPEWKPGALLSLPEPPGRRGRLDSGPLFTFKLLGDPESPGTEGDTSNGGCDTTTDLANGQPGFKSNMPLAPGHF
T1 sequence (P23944 whole entry): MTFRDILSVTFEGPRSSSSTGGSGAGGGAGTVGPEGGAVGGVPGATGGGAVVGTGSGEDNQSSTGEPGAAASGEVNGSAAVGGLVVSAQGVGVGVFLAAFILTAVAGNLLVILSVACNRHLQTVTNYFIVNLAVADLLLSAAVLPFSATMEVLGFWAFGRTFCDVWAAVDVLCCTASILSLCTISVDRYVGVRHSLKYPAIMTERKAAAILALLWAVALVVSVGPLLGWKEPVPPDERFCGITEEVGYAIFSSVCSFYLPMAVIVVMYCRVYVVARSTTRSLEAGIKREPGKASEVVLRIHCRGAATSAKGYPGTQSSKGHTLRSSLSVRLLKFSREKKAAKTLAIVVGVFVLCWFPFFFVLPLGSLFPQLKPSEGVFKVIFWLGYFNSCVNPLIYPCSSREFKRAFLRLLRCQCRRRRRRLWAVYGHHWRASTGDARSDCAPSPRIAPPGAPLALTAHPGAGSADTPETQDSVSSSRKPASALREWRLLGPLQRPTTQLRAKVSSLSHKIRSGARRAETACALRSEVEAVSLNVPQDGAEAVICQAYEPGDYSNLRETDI
T1 sequence (P43140 whole entry): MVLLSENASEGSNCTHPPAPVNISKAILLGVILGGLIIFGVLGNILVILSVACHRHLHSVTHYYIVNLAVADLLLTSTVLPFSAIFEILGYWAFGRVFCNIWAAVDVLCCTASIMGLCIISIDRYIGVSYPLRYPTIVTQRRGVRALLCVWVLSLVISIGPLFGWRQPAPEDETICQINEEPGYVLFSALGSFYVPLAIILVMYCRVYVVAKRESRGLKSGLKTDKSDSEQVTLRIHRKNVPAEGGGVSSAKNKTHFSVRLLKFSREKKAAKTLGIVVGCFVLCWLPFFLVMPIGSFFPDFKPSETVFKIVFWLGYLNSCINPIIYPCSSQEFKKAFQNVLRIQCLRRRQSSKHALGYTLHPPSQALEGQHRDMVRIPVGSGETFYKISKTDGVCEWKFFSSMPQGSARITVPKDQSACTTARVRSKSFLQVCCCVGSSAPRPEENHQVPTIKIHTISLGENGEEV
Put plainly: Inhibitory concentration against radioligand [3H]-WB- 4101 binding to rat cortical Alpha-1 adrenergic receptor. Format: protein assay. The essentials:
(§1)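 Competition binding against tritiated radioligand. Test drug was run at five concentrations in a single experiment, and IC50 (nM) was derived from displacement.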

Another assay concerns the target D(2) dopamine receptor (Rattus norvegicus, UniProt P61169). Briefly: Inhibitory concentration against radioligand [3H]spiperone binding to rat striatal Dopamine receptor D2. The essentials: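 [3H]Spiperone displacement at the D2 receptor. Each value comes from a single experiment in which displacement of the tritiated ligand was measured at five concentrations of test drug, and an IC50 in nM was derived from that.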

In assay [2] the test system is Rattus norvegicus. Briefly: Effective in vivo peroral dose against induction of catalepsy in rats. Format: functional.
For assay [3], the species on record is Rattus norvegicus. Put plainly: Inhibition of apomorphine-induced stereotypy in rats via peroral route. Format: functional. As to conditions: Rattus norvegicus, po; read-out: ED50.
Assay [4] deals with T1, Adrenergic receptor alpha-1. Put plainly: In vitro inhibitory concentration against radioligand [3H]WB-4101 binding to rat cortical alpha-1 adrenergic receptor. Format: protein assay.
For assay [5], the species on record is Rattus norvegicus. Put plainly: Effective peroral dose for inhibition of conditioned avoidance response in rats. Format: functional. As to conditions: po.
Assay [6] deals with Sigma non-opioid intracellular receptor 1 (Rattus norvegicus, UniProt Q9R0C9). Put plainly: Compound was tested in vitro for its ability to displace radioligand (+)-[3H]-3-PPP from rat cortical sigma receptor.
For assay [7], the target named is T1, Adrenergic receptor alpha-1. Briefly: Inhibition of [3H]WB-4101 binding to rat cortical Alpha-1 adrenergic receptor in vitro. Format: protein assay. The essentials:
as §1

For assay [8], the species on record is Mus musculus. Put plainly: Effective dose for inhibition of norepinephrine induced lethality in mouse. Type of assay: functional.
The species named for assay [9] is Mus musculus. Put plainly: Effective dose for inhibition of physostigmine induced lethality in mouse. Type of assay: functional.
For assay [10], the system named is Rattus norvegicus. Put plainly: Bmax (D2 receptor number) was determined after peroral administration of 15 mg/Kg in rats qd for 29 days. Format: functional. The essentials:
(§2)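 Rats dosed orally once daily for 29 days with vehicle or test drug. Striatal D2 receptor number (Bmax, fmol/mg protein) and affinity (KD, pM) were then measured. Values are mean ± SEM for the number of preparations, with significance versus vehicle by Student's t-test (p < 0.05).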

The subject of assay [11] is Rattus norvegicus. Put plainly: Bmax (D2 receptor number) was determined after peroral administration of 30 mg/Kg in rats qd for 29 days. Format: functional. The essentials: as §2
For assay [12], the species on record is Rattus norvegicus. Briefly: Effective dose for ethanol potentiation in rats. Type of assay: functional.
Assay [13] is filed under the species Rattus norvegicus. Briefly: Effective dose for inhibition of spontaneous motor activity in rats. Format: functional.
The species entered for assay [14] is Rattus norvegicus. Put plainly: Effective dose for motor incoordination in rats was determined by rotarod method. Format: functional.
Assay [15] relates to Rattus norvegicus. Put plainly: Effect of chronic administration at a peroral dose of 30 mg/Kg qd for 29 days on D2 receptor binding in rat striata. Format: functional, organism-based. The essentials:
as §2

Assay [16] concerns Rattus norvegicus. Put plainly: Effect of chronic administration at a peroral dose of 15 mg/Kg qd for 29 days on D2 receptor binding in rat striata. Type of assay: functional, organism-based. The essentials: as §2

Chain of Sigma non-opioid intracellular receptor 1 (Q9R0C9 whole entry): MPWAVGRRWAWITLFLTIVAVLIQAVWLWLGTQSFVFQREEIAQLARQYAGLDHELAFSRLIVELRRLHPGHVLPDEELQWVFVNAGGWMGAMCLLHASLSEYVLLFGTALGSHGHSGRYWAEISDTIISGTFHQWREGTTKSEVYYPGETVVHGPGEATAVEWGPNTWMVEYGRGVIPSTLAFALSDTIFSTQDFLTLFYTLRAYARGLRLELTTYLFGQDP
Chain of D(2) dopamine receptor (P61169 whole entry): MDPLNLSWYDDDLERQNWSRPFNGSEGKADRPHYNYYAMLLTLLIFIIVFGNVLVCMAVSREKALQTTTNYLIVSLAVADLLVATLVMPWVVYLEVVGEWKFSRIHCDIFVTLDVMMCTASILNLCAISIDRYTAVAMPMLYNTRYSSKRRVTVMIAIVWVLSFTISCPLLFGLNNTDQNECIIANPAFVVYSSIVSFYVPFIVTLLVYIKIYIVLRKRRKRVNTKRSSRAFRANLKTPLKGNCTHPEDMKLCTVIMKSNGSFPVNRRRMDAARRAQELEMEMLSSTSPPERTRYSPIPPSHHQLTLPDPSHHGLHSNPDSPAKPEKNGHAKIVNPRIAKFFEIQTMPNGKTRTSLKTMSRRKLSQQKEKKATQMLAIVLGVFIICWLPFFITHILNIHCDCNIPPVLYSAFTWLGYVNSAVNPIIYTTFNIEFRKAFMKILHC

Regarding `O[C@H](CCCN1CCN(c2ncc(F)cn2)CC1)c1ccc(F)cc1`, the IC50 in assay [1] is 610 nM; on D(2) dopamine receptor it was more than 1000 nM. Moreover, the median effective dose (ED50) in the assay with Rattus norvegicus [2] (Rattus norvegicus, po, read-out: ED50) came out at 11.4 mg/kg; in the assay filed under Rattus norvegicus [3], 44 mg/kg.

Regarding `O=C(CCN1CCN(c2ncc(F)cn2)CC1)c1ccc(F)cc1`, the IC50 in [4] came to 523 nM; in assay [6] it was 69 nM. Moreover, the ED50 in the assay filed under Rattus norvegicus [5] and in the assay filed under Rattus norvegicus [3] was more than 100 mg/kg throughout.

With `OC(CCCN1CCN(c2ncc(F)cn2)CC1)c1ccc(F)cc1` (stereo in doubt; 16) [BMY-14802], the half-maximal inhibitory concentration (IC50) in [7] is recorded as 520 nM; in assay [1] it was 460 nM. Moreover, the 50% effective dose (ED50) in the assay filed under Mus musculus [8] is more than 100 mg/kg; in the assay filed under Mus musculus [9], more than 100 mg/kg; in the assay with Rattus norvegicus [2] it was more than 100 mg/kg; in the assay listed under Rattus norvegicus [12], 20.1 mg/kg; in the assay filed under Rattus norvegicus [13], 87.3 mg/kg; in the assay filed under Rattus norvegicus [14], 43.5 mg/kg. In addition, the ED50 in the assay filed under Rattus norvegicus [3] was found to be 33 mg/kg. The Bmax in the assay on Rattus norvegicus [10] worked out at 233 fmol/mg protein; in the assay with Rattus norvegicus [11], 212 fmol/mg protein. Moreover, the figures for the dissociation constant (Kd) in the assay with Rattus norvegicus [15] and with Rattus norvegicus [16] were 0.101 nM and 0.121 nM, respectively.
